Assay results gathered from unrelated publications.
Compare with care: the assays were run in different laboratories.
Target: Prostaglandin G/H synthase 2 (PTGS2, Homo sapiens, UniProt P35354)
Observed: enzyme activity
Action: inhibitor
Sequence (P35354 18-604, as in one of the studies): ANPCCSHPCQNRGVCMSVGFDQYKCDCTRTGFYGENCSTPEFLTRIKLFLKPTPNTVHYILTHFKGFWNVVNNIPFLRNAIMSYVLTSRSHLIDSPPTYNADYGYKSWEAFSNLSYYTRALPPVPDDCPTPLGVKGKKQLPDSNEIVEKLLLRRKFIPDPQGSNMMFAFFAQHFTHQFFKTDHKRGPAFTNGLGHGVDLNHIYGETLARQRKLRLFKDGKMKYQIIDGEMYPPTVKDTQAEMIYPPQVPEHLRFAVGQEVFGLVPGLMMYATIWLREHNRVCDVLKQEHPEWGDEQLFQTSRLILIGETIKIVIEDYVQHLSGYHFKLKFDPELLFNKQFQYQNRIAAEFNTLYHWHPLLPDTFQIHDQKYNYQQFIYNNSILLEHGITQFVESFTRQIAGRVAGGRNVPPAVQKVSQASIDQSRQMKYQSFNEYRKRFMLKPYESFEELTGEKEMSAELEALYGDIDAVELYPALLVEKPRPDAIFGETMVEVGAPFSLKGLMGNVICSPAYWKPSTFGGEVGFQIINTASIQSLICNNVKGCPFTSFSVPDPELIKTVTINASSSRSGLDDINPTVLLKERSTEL

Compound	IC50 [µM]
Cc1ccc(S(=O)(=O)[N](Nc2ccc([N+](=O)[O-])cc2[N+](=O)[O-])[Sn]([Cl])[Cl])cc1	2.74
O=C(Nc1ccc(-c2ccccc2)cc1)c1cnn(-c2ccc([N+](=O)[O-])cc2)c1C(F)(F)F	6
Cc1ccc(S(=O)(=O)NNC(=O)COC(=O)c2ccccc2Nc2cccc(C(F)(F)F)c2)cc1	9
NS(=O)(=O)c1ccc(-n2nc(C(=O)NN=Cc3cccnc3)cc2-c2ccccc2)cc1	3.93
Cc1ccc(S(=O)(=O)NNc2ccc([N+](=O)[O-])cc2[N+](=O)[O-])cc1	4.74
CC(=NNC(=O)c1cc(-c2ccccc2)n(-c2ccc(S(N)(=O)=O)cc2)n1)c1ccc(C)cc1	1.34
COc1cc(NC(=O)c2cnn(-c3ccc([N+](=O)[O-])cc3)c2C(F)(F)F)cc(OC)c1	5.78
O=C(COC(=O)c1ccccc1Nc1cccc(C(F)(F)F)c1)Nc1ccc(F)cc1	58
